Source: ChEMBL document CHEMBL1131094, “Classical/nonclassical hybrid cannabinoids: southern aliphatic chain-functionalized C-6beta methyl, ethyl, and propyl analogues” (J Med Chem, 1998)

Key:
Cannabinoid receptor 1 = Cannabinoid receptor 1 (Rattus norvegicus, UniProt P20272); assay: Binding affinity to Cannabinoid receptor 1 from rat forebrain synaptosomal membranes was measured using [3H]CP-55940 as radioligand
In short: (§1)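 Filtration displacement assay: 40 µg membrane protein (rat forebrain synaptosomes for CB1, mouse spleen for CB2) incubated 1 h at 30 °C with 0.76 nM [3H]CP-55,940 and varied test concentrations. Nonspecific binding defined by 100 nM unlabeled CP-55,940. Specific binding normalized 0–100%, IC50 fitted with a four-variable equation (max 100, min 0), mean of ≥3 experiments in duplicate, then converted to Ki.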

Cannabinoid receptor 2 = Cannabinoid receptor 2 (Mus musculus, UniProt P47936); assay: Binding affinity to Cannabinoid receptor 2 from mouse spleen was measured using [3H]CP-55940 as radioligand; type: tissue-based; in short: as §1
Sequence of Cannabinoid receptor 2 (P47936 whole entry): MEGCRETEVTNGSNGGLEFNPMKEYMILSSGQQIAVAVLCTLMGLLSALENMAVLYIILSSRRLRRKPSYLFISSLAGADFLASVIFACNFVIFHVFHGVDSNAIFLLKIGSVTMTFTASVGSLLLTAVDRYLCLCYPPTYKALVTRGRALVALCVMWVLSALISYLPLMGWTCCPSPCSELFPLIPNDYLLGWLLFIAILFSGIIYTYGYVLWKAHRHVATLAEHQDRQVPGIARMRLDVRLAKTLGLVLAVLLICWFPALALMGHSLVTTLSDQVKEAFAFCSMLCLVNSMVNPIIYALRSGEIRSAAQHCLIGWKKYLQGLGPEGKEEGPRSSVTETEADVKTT

Sequence of Cannabinoid receptor 1 (P20272 whole entry): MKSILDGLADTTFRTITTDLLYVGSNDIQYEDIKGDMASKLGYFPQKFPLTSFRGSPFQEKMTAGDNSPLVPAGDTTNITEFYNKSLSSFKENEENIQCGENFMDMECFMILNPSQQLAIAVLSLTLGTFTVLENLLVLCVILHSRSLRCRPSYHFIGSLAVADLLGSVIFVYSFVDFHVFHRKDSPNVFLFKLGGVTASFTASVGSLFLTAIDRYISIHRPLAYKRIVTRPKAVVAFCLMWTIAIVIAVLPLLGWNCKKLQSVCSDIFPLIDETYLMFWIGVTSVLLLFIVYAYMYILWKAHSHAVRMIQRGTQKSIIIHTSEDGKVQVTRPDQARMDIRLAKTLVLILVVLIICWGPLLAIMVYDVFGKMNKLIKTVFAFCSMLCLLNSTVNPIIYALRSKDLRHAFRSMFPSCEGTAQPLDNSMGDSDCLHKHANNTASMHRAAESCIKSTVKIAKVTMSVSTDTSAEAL

Structure (SMILES) | Ki (Cannabinoid receptor 1) | Ki (Cannabinoid receptor 2)
CCCCCCC(C)(C)c1cc(O)c2c(c1)O[C@@](C)(CCCI)[C@@H]1CC[C@@H](CO)C[C@@H]21 | 2.2 nM | 4.3 nM
CCCCCCC(C)(C)c1cc(O)c2c(c1)O[C@@](C)(CCO)[C@@H]1CC[C@@H](CO)C[C@@H]21 | 2.8 nM | 2.3 nM
CCCCCCC(C)(C)c1cc(O)c2c(c1)O[C@@](C)(CCI)[C@@H]1CC[C@@H](CO)C[C@@H]21 | 40.7 nM | 9.7 nM
CCCCCCC(C)(C)c1cc(O)c2c(c1)O[C@@](C)(CC)[C@@H]1CC[C@@H](CO)C[C@@H]21 | 11.1 nM | 21.5 nM
CCCCCCC(C)(C)c1cc(O)c2c(c1)O[C@@](C)(CO)[C@@H]1CC[C@@H](CO)C[C@@H]21 | 1.9 nM | 1.4 nM
CCCCCCC(C)(C)c1cc(O)c2c(c1)O[C@@](C)(CCCO)[C@@H]1CC[C@@H](CO)C[C@@H]21 | 2.2 nM | 3.4 nM
CCCCCCC(C)(C)c1cc(O)c2c(c1)O[C@@](C)(CCC)[C@@H]1CC[C@@H](CO)C[C@@H]21 | 14.4 nM | 38.9 nM
CCCCCCC(C)(C)c1cc(O)c2c(c1)OC(C)(C)[C@@H]1CC[C@@H](CO)C[C@@H]21 | 2.3 nM | 2.3 nM
